Entries after “also recorded” stand apart in the source; their conditions may differ. Read-outs that look alike come from different tables or passages of the source.
Assays:
Dopamine 2 (D2) = Dopamine 2 (D2) (Homo sapiens, UniProt P14416); experiment: NIMH-PDSP radioligand binding, D2
Sigma1 = Sigma1 (Rattus norvegicus, UniProt Q9R0C9); experiment: NIMH-PDSP radioligand binding, Sigma-1
MES-induced seizures = experiment: Maximal electroshock; type: in vivo, mice; conditions: for MES (30) N/F, animals active over tested: 30 mg/kg i.p.; for MES (100) N/F, animals active over tested: 100 mg/kg i.p.
Summary of the method: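 Mice received test compound i.p. at 30, 100 or 300 mg/kg in 0.01 ml/g and were tested at various intervals after dosing. Corneal electrodes primed with 0.5% tetracaine HCl electrolyte delivered 60 Hz alternating current, 50 mA, for 0.2 s. An animal counted as protected when the hindlimb tonic extensor component was abolished. Results are scored as animals protected over tested.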

[1] = tested on: PCP site of the NMDA receptor complex; experiment: [3H]; type: binding, rat; conditions: for Ki: read-out: NMDA affinity Ki, calculated by Cheng and Prusoff equation
Summary of the method: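 Washed rat forebrain homogenate (30 ug/mL protein) in 10 mM HEPES, pH 7.4, with 1 nM (+)-[3H]MK-801, 100 uM glutamate, 30 uM glycine and varied competitor concentrations. Nonspecific binding was set with 30 uM (+)-MK-801. Incubation ran 2 h at room temperature, then vacuum filtration onto GF/B filters, three buffer washes and scintillation counting.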

[2] = target: κ- opioid receptors (KOR) (Rattus norvegicus, UniProt P34975); experiment: NIMH-PDSP radioligand binding, KOR
Chain of κ- opioid receptors (KOR) (P34975 whole entry): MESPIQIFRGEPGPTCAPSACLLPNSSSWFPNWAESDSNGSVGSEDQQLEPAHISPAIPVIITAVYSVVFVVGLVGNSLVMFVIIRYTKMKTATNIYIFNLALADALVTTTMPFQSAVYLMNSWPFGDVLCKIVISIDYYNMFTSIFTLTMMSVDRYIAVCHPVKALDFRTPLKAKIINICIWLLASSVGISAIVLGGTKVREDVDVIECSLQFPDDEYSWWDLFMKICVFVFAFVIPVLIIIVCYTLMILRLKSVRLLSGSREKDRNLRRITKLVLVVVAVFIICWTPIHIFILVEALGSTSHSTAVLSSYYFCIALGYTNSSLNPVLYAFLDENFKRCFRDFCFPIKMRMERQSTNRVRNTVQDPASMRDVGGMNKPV

Sigma2 = target: T1, Sigma2 (Rattus norvegicus, UniProt Q5U3Y7); experiment: NIMH-PDSP radioligand binding, Sigma-2
T1 sequence (Q5U3Y7 1-176): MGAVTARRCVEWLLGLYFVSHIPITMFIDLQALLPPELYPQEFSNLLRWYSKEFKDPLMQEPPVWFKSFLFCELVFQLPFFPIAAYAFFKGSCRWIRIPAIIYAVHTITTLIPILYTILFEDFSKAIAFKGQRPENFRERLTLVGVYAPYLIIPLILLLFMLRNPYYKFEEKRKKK

[3] = target: Norepinephrine Transporter (NET) (Homo sapiens, UniProt P23975); experiment: NIMH-PDSP radioligand binding, NET
Chain of Norepinephrine Transporter (NET) (P23975 whole entry): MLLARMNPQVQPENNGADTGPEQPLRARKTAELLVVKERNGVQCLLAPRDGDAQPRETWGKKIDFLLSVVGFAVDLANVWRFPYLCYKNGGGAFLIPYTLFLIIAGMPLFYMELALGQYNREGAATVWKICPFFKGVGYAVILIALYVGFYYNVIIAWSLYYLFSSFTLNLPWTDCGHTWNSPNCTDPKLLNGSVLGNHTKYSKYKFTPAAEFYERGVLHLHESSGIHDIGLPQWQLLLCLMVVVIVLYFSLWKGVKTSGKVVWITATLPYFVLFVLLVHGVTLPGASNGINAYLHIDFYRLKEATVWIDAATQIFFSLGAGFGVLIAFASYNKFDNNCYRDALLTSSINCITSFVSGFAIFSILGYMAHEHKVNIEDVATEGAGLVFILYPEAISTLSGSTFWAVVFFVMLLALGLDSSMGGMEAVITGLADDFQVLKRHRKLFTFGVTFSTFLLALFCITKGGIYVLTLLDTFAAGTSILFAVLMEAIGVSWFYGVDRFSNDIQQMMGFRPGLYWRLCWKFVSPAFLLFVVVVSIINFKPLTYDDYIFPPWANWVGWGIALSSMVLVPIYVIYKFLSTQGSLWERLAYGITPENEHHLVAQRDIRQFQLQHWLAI

[4] = target: μ- opioid receptors (MOR) (Homo sapiens, UniProt P35372); experiment: NIMH-PDSP radioligand binding, MOR
Chain of μ- opioid receptors (MOR) (P35372 whole entry): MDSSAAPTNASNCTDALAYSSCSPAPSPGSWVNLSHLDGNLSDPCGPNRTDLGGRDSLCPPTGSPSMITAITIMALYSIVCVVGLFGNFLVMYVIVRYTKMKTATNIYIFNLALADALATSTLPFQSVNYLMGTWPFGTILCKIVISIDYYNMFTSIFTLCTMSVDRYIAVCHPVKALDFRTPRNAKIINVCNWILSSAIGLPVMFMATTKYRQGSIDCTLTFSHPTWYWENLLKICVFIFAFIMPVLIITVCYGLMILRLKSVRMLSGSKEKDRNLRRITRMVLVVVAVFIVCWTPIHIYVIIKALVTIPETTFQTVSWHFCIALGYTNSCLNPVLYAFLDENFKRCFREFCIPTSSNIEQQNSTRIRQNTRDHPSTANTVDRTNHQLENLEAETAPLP

Dopamine 1 (D1) = Dopamine 1 (D1) (Homo sapiens, UniProt P21728); experiment: NIMH-PDSP radioligand binding, D1
Chain of Dopamine 1 (D1) (P21728 whole entry): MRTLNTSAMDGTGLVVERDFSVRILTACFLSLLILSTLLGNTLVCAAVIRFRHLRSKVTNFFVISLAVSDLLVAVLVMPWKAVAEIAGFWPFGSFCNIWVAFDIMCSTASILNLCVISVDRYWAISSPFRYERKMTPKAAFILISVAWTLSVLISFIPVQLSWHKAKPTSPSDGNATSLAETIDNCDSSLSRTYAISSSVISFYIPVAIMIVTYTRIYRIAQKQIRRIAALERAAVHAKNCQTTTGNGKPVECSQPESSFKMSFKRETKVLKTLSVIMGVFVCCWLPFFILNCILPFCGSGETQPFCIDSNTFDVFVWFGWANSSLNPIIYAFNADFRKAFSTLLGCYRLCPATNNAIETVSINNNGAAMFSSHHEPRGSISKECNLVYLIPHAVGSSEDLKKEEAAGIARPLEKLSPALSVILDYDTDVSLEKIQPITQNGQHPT

[5] = tested on: Metrazol-induced clonic seizures; experiment: Subcutaneous Metrazol seizure threshold test; type: in vivo, mice; conditions: for scMET (30) N/F, animals active over tested: 30 mg/kg; for scMET (100) N/F, animals active over tested: 100 mg/kg; for scMET (300) N/F, animals active over tested: 300 mg/kg
mice = experiment: Acute toxicity, minimal motor impairment; type: in vivo; conditions: for TOX (30) N/F, animals toxic over tested / TOX (100) N/F, animals toxic over tested / TOX (300) N/F, animals toxic over tested: rotorod; for TOX (30) N/F, animals toxic over tested: 30 mg/kg
[6] = target: Dopamine Transporter (DAT) (Homo sapiens, UniProt Q01959); experiment: NIMH-PDSP radioligand binding, DAT
Chain of Dopamine Transporter (DAT) (Q01959 whole entry): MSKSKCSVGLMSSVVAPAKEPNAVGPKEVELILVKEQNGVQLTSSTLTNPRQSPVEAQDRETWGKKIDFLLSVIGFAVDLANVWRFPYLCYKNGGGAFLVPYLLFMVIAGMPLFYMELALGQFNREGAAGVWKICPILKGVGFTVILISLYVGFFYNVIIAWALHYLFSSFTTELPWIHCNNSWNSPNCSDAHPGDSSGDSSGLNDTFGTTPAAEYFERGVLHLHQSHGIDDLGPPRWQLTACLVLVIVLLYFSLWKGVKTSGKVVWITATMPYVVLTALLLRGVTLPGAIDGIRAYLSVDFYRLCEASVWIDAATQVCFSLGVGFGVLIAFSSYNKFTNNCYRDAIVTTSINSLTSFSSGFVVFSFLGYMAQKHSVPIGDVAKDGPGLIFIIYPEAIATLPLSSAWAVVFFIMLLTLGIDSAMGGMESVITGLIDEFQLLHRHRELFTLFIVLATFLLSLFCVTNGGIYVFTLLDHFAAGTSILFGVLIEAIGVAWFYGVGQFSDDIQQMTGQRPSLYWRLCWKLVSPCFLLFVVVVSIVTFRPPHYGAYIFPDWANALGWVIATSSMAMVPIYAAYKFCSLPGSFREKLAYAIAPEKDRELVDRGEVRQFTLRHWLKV

Serotonin 2A (5-HT2A) = Serotonin 2A (5-HT2A) (Homo sapiens, UniProt P28223); experiment: NIMH-PDSP radioligand binding, 5-HT2A
Chain of Serotonin 2A (5-HT2A) (P28223 whole entry): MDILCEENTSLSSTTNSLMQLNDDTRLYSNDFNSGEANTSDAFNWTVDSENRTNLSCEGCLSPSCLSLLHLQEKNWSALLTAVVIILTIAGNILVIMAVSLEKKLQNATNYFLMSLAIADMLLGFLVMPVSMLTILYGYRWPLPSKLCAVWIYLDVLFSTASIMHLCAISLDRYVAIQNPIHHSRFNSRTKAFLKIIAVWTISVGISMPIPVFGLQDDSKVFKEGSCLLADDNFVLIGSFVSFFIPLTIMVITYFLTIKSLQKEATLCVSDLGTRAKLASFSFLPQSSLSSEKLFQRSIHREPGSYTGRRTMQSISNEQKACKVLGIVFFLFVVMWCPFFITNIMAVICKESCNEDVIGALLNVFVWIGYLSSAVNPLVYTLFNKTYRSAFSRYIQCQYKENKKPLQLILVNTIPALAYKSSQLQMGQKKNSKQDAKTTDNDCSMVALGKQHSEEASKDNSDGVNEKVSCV

[7] = target: Serotonin Transporter (SERT) (Homo sapiens, UniProt P31645); experiment: NIMH-PDSP radioligand binding, SERT
Chain of Serotonin Transporter (SERT) (P31645 whole entry): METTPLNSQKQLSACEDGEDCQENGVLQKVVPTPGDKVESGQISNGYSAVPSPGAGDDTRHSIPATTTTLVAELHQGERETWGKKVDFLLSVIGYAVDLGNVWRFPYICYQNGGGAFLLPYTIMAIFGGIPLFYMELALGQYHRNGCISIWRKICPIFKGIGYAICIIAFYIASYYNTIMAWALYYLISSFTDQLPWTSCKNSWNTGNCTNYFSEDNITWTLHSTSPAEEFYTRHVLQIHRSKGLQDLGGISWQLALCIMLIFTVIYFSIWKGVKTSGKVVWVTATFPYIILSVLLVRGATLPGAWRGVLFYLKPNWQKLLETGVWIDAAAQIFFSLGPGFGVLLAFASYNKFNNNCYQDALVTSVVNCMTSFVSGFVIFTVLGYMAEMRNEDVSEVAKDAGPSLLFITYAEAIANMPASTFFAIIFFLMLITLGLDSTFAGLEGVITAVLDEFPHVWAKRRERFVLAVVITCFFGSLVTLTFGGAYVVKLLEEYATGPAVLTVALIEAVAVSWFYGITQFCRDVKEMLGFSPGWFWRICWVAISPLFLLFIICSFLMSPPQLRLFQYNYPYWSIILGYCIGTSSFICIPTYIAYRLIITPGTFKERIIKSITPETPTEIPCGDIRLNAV

Chain of Sigma1 (Q9R0C9 whole entry): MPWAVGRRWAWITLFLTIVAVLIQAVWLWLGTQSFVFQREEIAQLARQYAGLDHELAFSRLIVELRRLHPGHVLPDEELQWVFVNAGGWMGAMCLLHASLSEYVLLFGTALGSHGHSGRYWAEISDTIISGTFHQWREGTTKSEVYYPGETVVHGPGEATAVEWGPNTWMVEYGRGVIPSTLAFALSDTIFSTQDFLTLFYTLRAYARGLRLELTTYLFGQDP
Chain of Dopamine 2 (D2) (P14416 whole entry): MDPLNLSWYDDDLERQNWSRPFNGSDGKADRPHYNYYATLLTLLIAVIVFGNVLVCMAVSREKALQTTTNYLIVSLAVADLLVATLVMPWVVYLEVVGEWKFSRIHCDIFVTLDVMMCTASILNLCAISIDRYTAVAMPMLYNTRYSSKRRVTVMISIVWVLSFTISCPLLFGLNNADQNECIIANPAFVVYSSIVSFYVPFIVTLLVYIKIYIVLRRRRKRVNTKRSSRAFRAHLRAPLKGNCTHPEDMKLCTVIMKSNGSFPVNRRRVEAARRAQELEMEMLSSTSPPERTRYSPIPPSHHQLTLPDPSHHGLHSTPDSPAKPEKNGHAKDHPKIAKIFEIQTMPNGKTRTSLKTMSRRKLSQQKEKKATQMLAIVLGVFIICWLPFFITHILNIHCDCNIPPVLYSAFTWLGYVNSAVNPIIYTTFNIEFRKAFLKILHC

Row | Compound | Ki (Dopamine 2 (D2)) [µM] | Ki (Sigma1) [µM] | MES (30) N/F, animals active over tested (MES-induced seizures; 0.5 h) | MES (30) N/F, animals active over tested (MES-induced seizures; 4.0 h) | MES (100) N/F, animals active over tested (MES-induced seizures; 0.5 h) | MES (100) N/F, animals active over tested (MES-induced seizures; 4.0 h) | Ki [2] [nM] | Ki (Sigma2) [µM] | Ki [3] [µM] | Ki [4] [µM] | Ki (Dopamine 1 (D1)) [µM] | scMET (30) N/F, animals active over tested ([5]; 0.5 h) | scMET (30) N/F, animals active over tested ([5]; 4.0 h) | scMET (100) N/F, animals active over tested ([5]; 0.5 h) | scMET (100) N/F, animals active over tested ([5]; 4.0 h) | scMET (300) N/F, animals active over tested ([5]; 0.5 h) | scMET (300) N/F, animals active over tested ([5]; 4.0 h) | TOX comments (mice; 300 mg/kg, 0.5 h) | TOX (30) N/F, animals toxic over tested (mice; 0.5 h) | TOX (30) N/F, animals toxic over tested (mice; 4.0 h) | further results
1 | c1ccc(C2(NCCN3CCOCC3)CC3CCC2C3)cc1 (stereo not drawn) [Compound 5c, N-(2-morpholinoethyl)-2-phenylbicyclo [2.2.1] heptan-2-amine] | > 10 | > 10 | 0/1 0/1 | 0/1 0/1 | 2/3 | 0/3 | 988 | > 10 | > 10 | > 10 | > 10 | 0/1 0/1 | 0/1 0/1 | 0/1 0/1 | 0/1 0/1 | 0/1 | 0/0 | Death following clonic seizure; also recorded: Clonic seizures | 0/4 | 0/2 | MES neuroprotective activity (in words) (MES-induced seizures; mouse, in vivo): displayed MES neuroprotective activity; affinity for NMDA (in words) [1]: did not exhibit significant affinity; TOX comments (mice; 100 mg/kg, 0.5 h): Clonic seizures; TOX comments (mice; 300 mg/kg, 4 h): Death; TOX (100) N/F, animals toxic over tested (mice; 100 mg/kg, 0.5 h): 6/8; TOX (100) N/F, animals toxic over tested (mice; 100 mg/kg, 4.0 h): 0/4; TOX (300) N/F, animals toxic over tested (mice; 300 mg/kg, 0.5 h): 4/4; TOX (300) N/F, animals toxic over tested (mice; 300 mg/kg, 4.0 h): 1/1; Ki [6]: 2.57 µM; Ki (Serotonin 2A (5-HT2A)): > 10 µM; Ki [7]: > 10 µM
2 | c1ccc(C2(NCCN3CCCC3)CC3CCC2C3)cc1 (stereo not drawn) [Compound 5e, 2-Phenyl-N-(2-(pyrrolidin-1-yl)ethyl) bicyclo[2.2.1]heptan-2-amine] | > 10 | > 10 | 0/1 0/1 | 0/1 0/1 | 0/3 0/3 | 0/3 0/3 | 4510 | > 10 | > 10 | > 10 | > 10 | 0/1 0/1 | 0/1 0/1 | 0/1 0/1 | 0/1 0/1 | 0/1 | 0/0 | Diarrhea; also recorded: Unable to grasp rotorod; also recorded: Death | 0/4 | 0/2 | MES protection (in words) (MES-induced seizures; 100 mg/kg): all protective in the MES test at the dose of 100 mg/kg except for compound 5e; % inhibition of 1 nM [3H] (+)-MK-801 ([1]; compound at 10 μM (10,000 nM)): greater than 90%; IC50 ([1]; rat forebrain homogenate, 1 nM (+)-[3H]MK-801): 8.48 ± 3.11 µM; Ki [1]: 5670 nM; TOX (100) N/F, animals toxic over tested (mice; 100 mg/kg, 0.5 h): 0/8; TOX (100) N/F, animals toxic over tested (mice; 100 mg/kg, 4.0 h): 0/4; TOX (300) N/F, animals toxic over tested (mice; 300 mg/kg, 0.5 h): 4/4 /; Ki [6]: 3.62 µM; Ki (Serotonin 2A (5-HT2A)): > 10 µM; Ki [7]: > 10 µM
3 | (+)-MK-801 [reference compound] |  |  |  |  |  |  |  |  |  |  |  |  |  |  |  |  |  |  |  |  | Kd ([1]; read-out: Kd for (+)-MK-801 binding, saturation conditions, homologous binding assay): 1.75 nM; Ki ([1]; reference): 1.36 nM

From article PMC3115441 (Chemical biology & drug design, 2011)
